The test addresses G protein-activated inward rectifier potassium channel 2 (Homo sapiens) + G protein-activated inward rectifier potassium channel 3 (Homo sapiens) (UniProt P48051+Q92806). The experiment in a line: activation of GIRK2/3 current, electrophysiology, HEK-293 hGIRK2/3, whole-cell voltage clamp, Ba2+-sensitive current, GIRK activator project, confirmation (AID 623974). Summed up: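 test system = HEK-293 cells stably expressing human GIRK2/3 potassium channels | dosing = compound concentration series fitted by four-parameter logistic curve | technique = whole-cell patch clamp, -70 mV holding, barium subtraction | measure = Barium-blocked steady-state current density, % of methyl pentanediol response | schedule = recording 24–72 h post-plating | buffer or medium = 20K bath, KCl pipette solution pH 7.4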

Activity calls are given as the source filed them. How the calls were made is not given here.

Sequence of G protein-activated inward rectifier potassium channel 2 (Homo sapiens) + G protein-activated inward rectifier potassium channel 3 (Homo sapiens) (P48051 whole entry, looked up): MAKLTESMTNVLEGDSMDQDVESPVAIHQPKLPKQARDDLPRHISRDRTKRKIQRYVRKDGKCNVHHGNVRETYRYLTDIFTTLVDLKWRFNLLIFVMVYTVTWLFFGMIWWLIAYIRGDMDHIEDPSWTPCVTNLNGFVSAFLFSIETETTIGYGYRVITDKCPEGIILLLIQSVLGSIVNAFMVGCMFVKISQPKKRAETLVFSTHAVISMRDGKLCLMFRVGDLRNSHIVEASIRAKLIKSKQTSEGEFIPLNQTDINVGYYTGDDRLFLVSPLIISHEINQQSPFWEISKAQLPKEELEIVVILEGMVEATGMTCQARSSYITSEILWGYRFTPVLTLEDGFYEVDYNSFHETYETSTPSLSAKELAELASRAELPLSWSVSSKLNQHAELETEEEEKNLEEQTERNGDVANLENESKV
Sequence of G protein-activated inward rectifier potassium channel 2 (Homo sapiens) + G protein-activated inward rectifier potassium channel 3 (Homo sapiens) (Q92806 whole entry, looked up): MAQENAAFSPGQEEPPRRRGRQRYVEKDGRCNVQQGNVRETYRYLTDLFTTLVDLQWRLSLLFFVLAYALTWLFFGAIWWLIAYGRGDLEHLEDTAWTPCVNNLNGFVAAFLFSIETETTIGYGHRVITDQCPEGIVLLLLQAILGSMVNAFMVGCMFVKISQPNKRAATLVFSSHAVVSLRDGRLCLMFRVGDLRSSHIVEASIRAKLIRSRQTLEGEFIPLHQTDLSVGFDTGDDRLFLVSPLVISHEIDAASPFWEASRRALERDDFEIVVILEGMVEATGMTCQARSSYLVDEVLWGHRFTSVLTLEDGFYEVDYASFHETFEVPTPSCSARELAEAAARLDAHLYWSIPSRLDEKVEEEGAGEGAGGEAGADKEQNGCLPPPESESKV

As to `Cc1cc(NC(=O)Nc2ccc(F)c(F)c2)n(-c2ccccc2)n1`, the result was inactive.

Source of the values: PubChem BioAssay AID623974 (Vanderbilt High Throughput Screening Facility, 2012).
